Screening results deposited in PubChem BioAssay by several laboratories.
Pf gametocyte – P. falciparum stage V gametocyte viability inhibition | P. falciparum stage V gametocytes, ATP luminescence, 24 h | inhibition, % at 10.9 µM | 150,000 tested, 0.065% active | AID 743093;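 active = inhibition above the mean plus 3 SD of compounds within the control limits, set per campaign, cut at about 38% in these data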
RBBP9 inhibitor – human RBBP9 hydrolase inhibition; O75884; recombinant RBBP9, FP-Rh probe fluorescence polarization; inhibition, % at 7.94 µM; 220,000 tested, 0.2% active; AID 1515;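 active = inhibition above the campaign mean of all tested compounds plus 3 SD, cut at about 14% in these data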
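Measured by – fluorescence polarization · Test system – RBBP9 protein · Input – 2.5 µM RBBP9 dispensing solution, before mixing · Measure – percent inhibition from mP, scaled between DMSO and no-protein wells · Benchmarks – DMSO-treated enzyme wells and wells lacking RBBP9 · Times – preincubation 30 min plus labeling 45 min at 25 °C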
m-calpain inh – blocks pig calpain II enzyme activity | purified calpain II, fluorogenic peptide substrate, 30 min | AID 1236 | 220,000 tested, 0.37% active | inhibition, % at 16 µM;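 active = inhibition above about 50%, limit read from the data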
Wee1 degr inh – human Wee1 degradation inhibition, primary screen | HeLa Luc-Wee1K328M stability, luciferase luminescence; 100% = proteasome inhibitor MG132 effect | reporter increase, % at 5 µM | 220,000 tested, 1.2% active;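 active = activation above the mean of all tested compounds plus 3 SD, set per screening run, cut at about 8.8% in these data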;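 also: cells exposed to compound for 20 h before luminescence read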
Target sequence (P30291 whole entry K328M): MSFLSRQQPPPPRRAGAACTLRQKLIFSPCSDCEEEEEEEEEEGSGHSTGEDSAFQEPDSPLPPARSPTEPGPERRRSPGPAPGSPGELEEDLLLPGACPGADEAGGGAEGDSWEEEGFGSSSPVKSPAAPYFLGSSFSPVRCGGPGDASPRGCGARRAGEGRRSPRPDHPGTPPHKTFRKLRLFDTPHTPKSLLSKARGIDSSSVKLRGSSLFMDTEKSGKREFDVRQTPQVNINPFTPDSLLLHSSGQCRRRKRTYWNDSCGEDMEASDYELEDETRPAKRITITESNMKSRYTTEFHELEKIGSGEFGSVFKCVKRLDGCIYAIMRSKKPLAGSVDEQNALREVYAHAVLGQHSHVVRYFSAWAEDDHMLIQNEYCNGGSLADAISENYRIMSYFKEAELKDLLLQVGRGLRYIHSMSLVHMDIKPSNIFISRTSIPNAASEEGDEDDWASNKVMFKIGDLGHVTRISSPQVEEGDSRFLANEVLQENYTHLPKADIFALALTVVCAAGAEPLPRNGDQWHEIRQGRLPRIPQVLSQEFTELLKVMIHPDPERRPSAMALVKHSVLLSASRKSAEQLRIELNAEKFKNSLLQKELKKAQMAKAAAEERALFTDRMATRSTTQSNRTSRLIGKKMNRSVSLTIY
TNF necrop inh – blocks TNF-alpha induced death of Jurkat FADD-/- cells; activation (protection from cell death), % at 10 µM; Jurkat FADD-/- TNF necroptosis rescue, ATP luminescence, 24 h; 0 = TNF only, 100 = no-TNF cells; 220,000 tested, 0.068% active; AID 463075;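 active = activation, meaning protection from cell death, of at least 50% relative to plate controls; inactive = activation below 50%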;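 also: necroptosis triggered by 40 ng/mL TNF-alpha added together with compound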
zVAD death inh – L929 zVAD cell death inhibition; viability rescue, % at 10 µM; L929 zVAD necroptosis rescue, ATP luminescence, 24 h; with zVAD 60 µM; 220,000 tested, 0.38% active;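 active = activation, scaled between plate controls, above about 75%, limit read from the data; inactive = activation under that limit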
Numbers stand for hits. Sampled rows, rich in hits. Any-hit rate of the full collection: about 2.1%.

`Cc1ccccc1Nc1scc(-c2ccc(Cl)cc2)[n+]1-c1ccccc1C` gave Pf gametocyte inactive, RBBP9 inhibitor inactive, m-calpain inh 50, Wee1 degr inh inactive, TNF necrop inh inactive and zVAD death inh inactive.
CCCCN(C(C)=O)c1c(N)n(CCC)c(=O)n(CC(=O)Nc2cc(Cl)cc(Cl)c2)c1=O was read as Pf gametocyte inactive, RBBP9 inhibitor inactive, m-calpain inh inactive, Wee1 degr inh 11.9, TNF necrop inh inactive and zVAD death inh inactive.
For CCOC(=O)CNC(=O)C1CCCc2c1[nH]c1ccc(Cl)cc21 (stereo not drawn) the results were RBBP9 inhibitor inactive, m-calpain inh inactive, Wee1 degr inh 10, TNF necrop inh inactive and zVAD death inh inactive.
Screening CCN(CC)c1ccc(/C=N/NC(=O)c2ccccn2)cc1 returned Pf gametocyte inactive, RBBP9 inhibitor inactive, m-calpain inh inactive, Wee1 degr inh 9.5, TNF necrop inh inactive and zVAD death inh inactive.
Screening Cc1ccc(SCCNC(=O)/C=C/c2ccc([N+](=O)[O-])cc2)cc1 returned Pf gametocyte inactive, RBBP9 inhibitor inactive, m-calpain inh inactive, Wee1 degr inh inactive, TNF necrop inh inactive and zVAD death inh inactive.
Screening COc1ccc(-c2cc(C(=O)NCc3cn(C)nc3C)c3ccccc3n2)cc1OC returned Pf gametocyte inactive, RBBP9 inhibitor inactive, m-calpain inh 52.3, Wee1 degr inh inactive and TNF necrop inh inactive.
O=C(CSc1ncnc2ccccc12)NCC(=O)c1ccccc1 was read as Pf gametocyte inactive, RBBP9 inhibitor inactive, m-calpain inh inactive, Wee1 degr inh 10, TNF necrop inh inactive and zVAD death inh inactive.
`COc1cccc(CSc2nc3ccccc3[nH]2)c1` gave RBBP9 inhibitor inactive, m-calpain inh inactive, Wee1 degr inh 9.0, TNF necrop inh inactive and zVAD death inh inactive.
Screening Cc1nnc(SCC(=O)NCc2ccc3c(c2)OCO3)s1 returned Pf gametocyte inactive, RBBP9 inhibitor inactive, m-calpain inh inactive, Wee1 degr inh 9.5, TNF necrop inh inactive and zVAD death inh inactive.
For CC(C)[C@H](NC(=O)c1cccc(S(=O)(=O)N2CCOCC2)c1)C(=O)Nc1nc2ccccc2s1 the results were RBBP9 inhibitor inactive, m-calpain inh inactive, Wee1 degr inh inactive, TNF necrop inh inactive and zVAD death inh inactive.
Screening Cc1ccc(C(=O)NC(C#N)=C(Cl)Cl)cc1 returned Pf gametocyte inactive, RBBP9 inhibitor inactive, m-calpain inh inactive, Wee1 degr inh inactive, TNF necrop inh 74 and zVAD death inh inactive.
O=C(COC(=O)CCS(=O)(=O)c1ccc(Cl)cc1)NCCc1ccccc1 was read as Pf gametocyte inactive, RBBP9 inhibitor inactive, m-calpain inh inactive, Wee1 degr inh inactive, TNF necrop inh inactive and zVAD death inh inactive.
For O=C(Nc1cccc2ccccc12)c1nn(C23CC4CC(CC(C4)C2)C3)cc1[N+](=O)[O-] the results were RBBP9 inhibitor inactive, m-calpain inh inactive, Wee1 degr inh inactive, TNF necrop inh inactive and zVAD death inh inactive.
Screening Cc1cccn2c(CNCCSc3nccn3C)c(C(=O)N3CCCCC3)nc12 returned Pf gametocyte inactive, RBBP9 inhibitor inactive, m-calpain inh inactive, Wee1 degr inh 8.9, TNF necrop inh inactive and zVAD death inh inactive.
For Cc1ccccc1OCCCn1c(=O)sc2ccccc21 the results were Pf gametocyte inactive, RBBP9 inhibitor inactive, m-calpain inh inactive, Wee1 degr inh inactive, TNF necrop inh inactive and zVAD death inh inactive.
`CCN(CC)c1ccc(NC(=O)CCCCCN2C(=O)c3ccccc3C2=O)cc1` gave RBBP9 inhibitor inactive, m-calpain inh inactive, Wee1 degr inh 11, TNF necrop inh inactive and zVAD death inh inactive.
For O=C(Nc1ccccn1)c1ccc([N+](=O)[O-])cc1Cl the results were Pf gametocyte inactive, RBBP9 inhibitor inactive, m-calpain inh inactive, Wee1 degr inh inactive, TNF necrop inh inactive and zVAD death inh inactive.
Cn1nnnc1SCC(=O)Nc1cc(C(C)(C)C)nn1-c1ccccc1 was read as RBBP9 inhibitor inactive, m-calpain inh inactive, Wee1 degr inh inactive, TNF necrop inh inactive and zVAD death inh inactive.
`O=C(/C=C/c1cccs1)N1CCOCC1` gave Pf gametocyte inactive, RBBP9 inhibitor inactive, m-calpain inh 56, Wee1 degr inh inactive and TNF necrop inh inactive.
COc1ccc(C(=O)C[n+]2cccc(C)c2C)cc1[N+](=O)[O-] was read as Pf gametocyte inactive, RBBP9 inhibitor inactive, m-calpain inh inactive, Wee1 degr inh 11, TNF necrop inh inactive and zVAD death inh inactive.
Screening O=C(N=C1N=C2C=CC(Br)=CN2Cc2ccccc21)c1ccc([N+](=O)[O-])cc1[N+](=O)[O-] returned Pf gametocyte inactive, RBBP9 inhibitor inactive, m-calpain inh inactive, Wee1 degr inh 11, TNF necrop inh inactive and zVAD death inh inactive.
Screening O=C(c1ccc(-c2cccc(Cl)c2Cl)o1)N1CCOCC1 returned Pf gametocyte inactive, RBBP9 inhibitor inactive, m-calpain inh inactive, Wee1 degr inh inactive, TNF necrop inh inactive and zVAD death inh inactive.
CC(=O)Nc1ccc2c(c1)C(=O)c1ccccc1C2=O was read as Pf gametocyte inactive, RBBP9 inhibitor inactive, m-calpain inh inactive, Wee1 degr inh inactive, TNF necrop inh inactive and zVAD death inh inactive.
Screening Cc1c(C(=O)NCC2COc3ccccc3O2)oc2ccc(S(=O)(=O)N3CCOCC3)cc12 (stereo not drawn) returned RBBP9 inhibitor inactive, m-calpain inh inactive, Wee1 degr inh 9.1, TNF necrop inh inactive and zVAD death inh inactive.
C=CCN1C(=O)C(C(C)CC)NC1=S (stereo not drawn) was read as RBBP9 inhibitor inactive, m-calpain inh inactive, Wee1 degr inh inactive, TNF necrop inh inactive and zVAD death inh inactive.
Screening COc1ccc(NC(=O)Nc2sc(=S)n(C)c2C)cc1 returned Pf gametocyte inactive, RBBP9 inhibitor inactive, m-calpain inh inactive, Wee1 degr inh 12, TNF necrop inh inactive and zVAD death inh inactive.
Screening O=C(/C=C/c1cccc([N+](=O)[O-])c1)NC(=S)Nc1ccccc1C(=O)O returned RBBP9 inhibitor inactive, m-calpain inh inactive, Wee1 degr inh inactive, TNF necrop inh inactive and zVAD death inh inactive.
Screening CC(=O)N1CCN(Cc2nc3cc(NC(=O)Nc4ccccc4)ccc3n2C)CC1 returned Pf gametocyte inactive, RBBP9 inhibitor inactive, m-calpain inh inactive, Wee1 degr inh inactive, TNF necrop inh inactive and zVAD death inh inactive.
`NS(=O)(=O)c1ccc(CCNC(=O)CSc2nc3ccsc3c(=O)n2CC2CCC(C(=O)O)CC2)cc1` (stereo not drawn) gave Pf gametocyte inactive, RBBP9 inhibitor inactive, m-calpain inh inactive, Wee1 degr inh 10.7, TNF necrop inh inactive and zVAD death inh inactive.
N#C/C(=C\c1cc([N+](=O)[O-])ccc1Cl)C(N)=O was read as RBBP9 inhibitor inactive, m-calpain inh inactive, Wee1 degr inh inactive, TNF necrop inh inactive and zVAD death inh inactive.
